# Screens as filed in PubChem BioAssay.
# OX1R antag-1 = antagonists of human orexin 1 receptor; O43613; CHO/OX1R cells, Fluo-8 calcium fluorescence, orexin A; inhibition, % at 5 µM; 0.43% of 330,000 active; AID 434989;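 active = inhibition above its plate's threshold, mean inhibition of all tested compounds on the plate plus 3 SD, cut at about 37% in these data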;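 also: 0% = orexin A challenge wells and 100% = SB-334867-A antagonist wells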
# GPR7 antagonist = antagonists of human GPR7 (neuropeptides B/W receptor 1); P48145; GPR7-expressing cells, fluorescence antagonist assay; inhibition, % at 4.4 µM; 1.1% of 290,000 active; in the data active = inhibition above about 16%, passing the limit was not always enough;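 also: cells stimulated with the agonist NPW; 0% = agonist with vehicle and 100% = vehicle without agonist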
# TAAR1 antagonist = antagonists of human TAAR1. AID 624466. CHO RD-HGA16 TAAR1, Fluo-8 calcium fluorescence, antagonist. 1.5% of 360,000 active. inhibition, % at 3 µM;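 active = inhibition above a per-plate cutoff, the mean inhibition of test compounds on that plate plus 3 SD, cut at about 49% in these data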;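 also: 0% = DMSO plus EC80 beta-PEA response and 100% = DMSO alone without agonist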
# Target sequence (Q96RJ0 whole entry, looked up): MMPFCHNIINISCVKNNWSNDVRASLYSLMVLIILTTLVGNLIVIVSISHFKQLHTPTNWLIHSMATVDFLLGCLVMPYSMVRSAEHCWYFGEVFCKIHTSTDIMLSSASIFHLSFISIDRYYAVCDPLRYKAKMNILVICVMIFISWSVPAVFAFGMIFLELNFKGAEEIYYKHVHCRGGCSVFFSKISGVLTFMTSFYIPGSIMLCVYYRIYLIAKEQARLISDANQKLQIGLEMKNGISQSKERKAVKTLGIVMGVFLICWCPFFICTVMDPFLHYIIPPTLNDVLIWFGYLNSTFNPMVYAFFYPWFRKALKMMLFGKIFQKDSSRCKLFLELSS
#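 Test system: hTAAR1-expressing CHO RD-HGA16 cells, Gα16-coupled; Probe or stimulus: EC80 β-phenethylamine stimulus; Compound dosing: single nominal final test compound concentration of 3 µM; Timing: 140 s kinetic read after compound, 140 s after agonist; Signal: Fluo-8 calcium-sensitive fluorescence; Measure: % inhibition of agonist calcium response; Controls: DMSO and EC80 PEA controls.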
# OX1R antag-2 = blocks the human orexin 1 receptor | O43613 | OX1R-expressing cells, FRET antagonist read-out | inhibition, % at 6.6 µM | 1.8% of 330,000 active | AID 485270; in the data active = inhibition mostly above about 38%, no sharp cut-off; inactive = mostly below about 40%;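 also: 0% = agonist challenge alone and 100% = reference antagonist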
# CHO parental Ca = counter-screen for OX1R antagonists: effect in parental CHO cells; parental CHO-K1, ATP-induced calcium, Fluo-8 fluorescence; inhibition, % at 5.6 µM; 0.63% of 330,000 active; AID 463079;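 active = inhibition above that plate's mean sample inhibition plus 3 SD, cut at about 26% in these data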;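 also: 0% = ATP-challenged DMSO wells and 100% = DMSO wells without ATP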
#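 Assay system – parental CHO cells · Reagent – ATP stimulus · Detection – intracellular calcium via Fluo-8 no-wash fluorescent dye · Evaluation – percent inhibition of ATP-evoked calcium rise, normalized to controls · Controls – ATP wells versus no-ATP DMSO wells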
# TAAR1 agonist = human TAAR1 agonism; 0.99% of 360,000 active; CHO RD-HGA16 TAAR1, Fluo-8 calcium fluorescence; vehicle wells 0%, saturating PEA agonist 100%; Q96RJ0; activation, % at 3 µM;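 active = activation above the mean activation of all test compounds in the run plus 3 SD, cut at about 38% in these data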
#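 Benchmarks: low control DMSO, high control PEA (EC100); System: CHO RD-HGA16 cells carrying human TAAR1 plus Gα16; Detection: Fluo-8 fluorescence, 5 s baseline then 140 s kinetic read; Schedule: 17-24 h plating, Fluo-8 75 min 37 °C, 30 min RT; Read-out basis: % activation from peak over basal fluorescence ratio, DMSO-to-PEA scaled.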
# GPR7 antag conf = confirmation of human GPR7 antagonists; AID 1952; GPR7-expressing cells, calcium fluorescence antagonist mode; 52% of 2,400 active; inhibition, % at 4.4 µM; shares compounds with GPR7 antagonist; in the data active = inhibition above about 24%;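 also: stimulated with the GPR7 agonist NPW; 0% = agonist plus vehicle and 100% = vehicle alone without agonist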
# MCHR1 antagonist = counter-screen for GPR7 antagonists: antagonists of human MCHR1; inhibition, % at 4.4 µM; 62% of 2,400 active; shares compounds with GPR7 antagonist; MCHR1-expressing cells, fluorescence antagonist assay; in the data active = inhibition above about 22%;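 also: 0% = vehicle with agonist and 100% = vehicle without agonist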
# * hit, by the source's call; / = not tested or not shown. A selection: hits, their analogues and other compounds. The true share with any hit is near 4.5%.
SMILES,OX1R antag-1,GPR7 antagonist,TAAR1 antagonist,OX1R antag-2,CHO parental Ca,TAAR1 agonist,GPR7 antag conf,MCHR1 antagonist
CCCOc1ccc(N2C(=O)CC(N3CC=C(c4ccccc4)CC3)C2=O)cc1 (stereo not given),-27,-12,7,20,-20,3,/,/
NC1CCc2cc(O)c(O)cc2C1 (stereo not given),3,/,-28,23,0,39*,/,/
COc1ccccc1-n1c(O)c(/C=C2\C=Nc3ccccc32)c(=O)[nH]c1=O,-8,29*,-7,22,-1,8,39*,53*
CCOc1cc(CNCCc2cccc(F)c2)ccc1OC,-21,8,-14,-3,-21,22,/,/
c1ccc2c(c1)Sc1ccccc1N2CC1CN2CCC1CC2 (stereo not given),-10,30*,-8,14,-3,1,47*,41*
CC1N=C(c2ccccc2)c2cc(Br)ccc2NC1=O (stereo not given),-12,-18,-6,4,-18,3,/,/
C[N+]1=C(/C=C/Nc2ccccc2)C(C)(C)c2ccccc21,22,0,16,6,44,1,/,/
C=C(C)[C@@H]1[C@H]2OC(=O)[C@H]1[C@]1(O)C[C@H]3O[C@]34C(=O)O[C@H]2[C@]14C,/,/,-3,/,/,2,/,/
CN1C(=O)C(C2c3ccccc3C(=O)N2Cc2ccc([N+](=O)[O-])cc2)C(=O)N(C)C1=O (stereo not given),-13,-3,10,21,4,8,/,/
OCCNc1c2c(nc3ccccc13)CCCC2,6,4,1,5,5,10,/,/
CCOc1cc2c(cc1OCC)-n1cccc1C(c1ccc(F)cc1)NC2 (stereo not given),-20,-1,1,6,-9,11,/,/
CCOP(=O)(OCC)C(NC(=O)CC(C)C)C(Cl)(Cl)Cl (stereo not given),-11,-1,10,21,4,2,/,/
C[n+]1c2ccccc2nc2ccc(NCCO)cc21,-17,1,-4,86*,-5,2,/,/
O=C1CC(N2CC=C(c3ccccc3)CC2)C(=O)N1c1ccc(F)cc1 (stereo not given),-23,24*,-5,5,-9,3,5,8
COC1CC=C2CCN3CCC4=C(CC(=O)OC4)C23C1 (stereo not given),/,/,-14,/,/,2,/,/
CCOc1ccc(Cl)cc1CNCCc1ccc(F)cc1,-35,33*,-6,9,-28,15,30*,29*
C[C@@H]1CN([C@@H](C)CO)C(=O)CCCn2nncc2CO[C@H]1CN(C)C(=O)Oc1cccc2ccccc12,/,/,-2,/,/,0,/,/
CN1CC=C(/C=C/c2ccc(-c3ccccc3)cc2)CC1,20,51*,/,-1,22,/,63*,51*
Cc1cc(OCCN2CC2)c2ccccc2n1,-16,-7,/,5,-4,/,/,/
CN1/C(=C\C=C\C2=[N+](C)c3ccc4ccccc4c3C2(C)C)C(C)(C)c2ccccc21,103*,87*,/,-4,97*,/,102*,104*
CCOP(=O)(/C=C(\Cl)c1ccccc1)C(O)c1ccc(F)cc1 (stereo not given),-10,4,-5,0,-10,-1,/,/
NCCc1c(Cc2ccccc2)[nH]c2ccccc12,-25,/,-12,9,-15,5,/,/
Cc1c(CCN)ccc2c1[nH]c1ccccc12,1,37*,-12,-5,17,26,37*,27*
CN1C(=O)C(c2ccc([N+](=O)[O-])cc2[N+](=O)[O-])C(=O)N(C)C1=O,-13,12,6,44*,-1,6,/,/
CCOc1cc2c(cc1OCC)-n1cccc1C(c1ccc(C(C)C)cc1)NC2 (stereo not given),8,36*,-8,16,56*,25,34*,62*
Cc1nonc1-c1nc(-c2nonc2N)n[nH]1,-23,32*,-5,12,11,2,13,4
